The results in this text go back to ChEMBL document CHEMBL1153784, “Synthesis, characterization, antiamoebic activity and toxicity of novel bisdioxazole derivatives” (Eur J Med Chem, 2009).

SMILES strings stand for the structures.

Data set [1] has as its system Entamoeba histolytica. The data set is described as follows: Antiamoebic activity against Entamoeba histolytica HM1:IMSS trophozoites after 72 hrs by microdilution method. Format: functional, organism-based. In outline:
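Trophozoites grown in Diamond TYIS-33 medium in 96-well plates; amoebae detached by chilling on ice. Compounds from freshly prepared 1 mg/ml DMSO stocks, twofold serial dilutions, DMSO at most 0.016%. Plates gassed with nitrogen 10 min, incubated 37 °C 72 h, washed with 0.9% NaCl, stained, dye released with 0.1 N NaOH, OD 490 nm. IC50 by linear regression of % inhibition vs log dose. Triplicate wells, repeated thrice.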

Data set [2] in a line: Toxicity in rat H9c2 cells after 48 hrs by MTT assay. Format: cell-based. A digest of the protocol:
(§1)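 Subconfluent H9c2 cardiac myoblasts exposed to increasing compound concentrations for 48 h at 37 °C in 5% CO2, with an untreated control. Cells washed in PBS, given 5 mg/ml MTT for 45 min at 37 °C. Crystals dissolved in acid isopropanol, absorbance read at 570 nm. Viability = absorbance of treated relative to untreated cells. Run in triplicate.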

Data set [3] is described as follows: Safety index, ratio of IC50 for rat H9c2 cells to IC50 for Entamoeba histolytica HM1:IMSS trophozoites. Format: toxicity, cell-based. The conditions noted are these: read-out: Ratio IC50.
Data set [4] can be described thus: Toxicity in rat H9c2 cells assessed as cell viability at 12.5 ug/ml after 48 hrs by MTT assay. Format: cell-based. Particulars: read-out: Activity. In outline:
as §1

As for `COc1ccc(C2ON=C(c3ccc(C4=NOC(c5ccc(OC)c(OC)c5)O4)cc3)O2)cc1OC` (stereo not given), the IC50 in data set [1] stood at 4.38 µM.
The same measure, in the same setting: under `CCc1ccc(C2ON=C(c3ccc(C4=NOC(c5ccc(CC)cc5)O4)cc3)O2)cc1` (stereo not given) stands 2.78 µM; under `CC(C)c1ccc(C2ON=C(c3ccc(C4=NOC(c5ccc(C(C)C)cc5)O4)cc3)O2)cc1` (stereo not given), 4.65 µM.
Regarding `COc1ccc(C2ON=C(c3ccc(C4=NOC(c5ccc(OC)cc5)O4)cc3)O2)cc1` (stereo not given), in data set [1], it took 1.01 µM to reach half-maximal inhibition (IC50). The IC50 at 48 h in data set [2] was > 17 µM. The selectivity ratio in data set [3] was > 16.8. For the same molecule, the viability at 48 h, 12.5 ug/ml in data set [4] worked out at 89%.
The molecule `O/N=C/c1ccc(/C=N/O)cc1` showed a half-maximal inhibitory concentration (IC50) in data set [1] of 5.73 µM.
`Clc1ccc(C2ON=C(c3ccc(C4=NOC(c5ccc(Cl)c(Cl)c5)O4)cc3)O2)cc1Cl` (stereo not given) gave a 50% inhibitory concentration (IC50) in data set [1] of 6.1 µM.
As for `Cc1ccc(C2ON=C(c3ccc(C4=NOC(c5ccc(C)cc5)O4)cc3)O2)cc1` (stereo not given), in data set [1], half-maximal inhibition (IC50) was put at 1.05 µM. The molecule also yielded an IC50 at 48 h in data set [2] of 49 µM. Moreover, in data set [3], the selectivity ratio was found to be 46.7. Further, in data set [4], the viability at 48 h, 12.5 ug/ml worked out at 82%.
`Clc1ccccc1C1ON=C(c2ccc(C3=NOC(c4ccccc4Cl)O3)cc2)O1` (stereo not given) registered a 50% inhibitory concentration (IC50) in data set [1] of 1.22 µM. The same molecule came in with a 50% inhibitory concentration (IC50) at 48 h in data set [2] of 34 µM. In data set [3], the selectivity ratio is 27.9. Besides, in data set [4], the viability at 48 h, 12.5 ug/ml was 96.2%.
The corresponding values for `Clc1cccc(C2ON=C(c3ccc(C4=NOC(c5cccc(Cl)c5)O4)cc3)O2)c1` (stereo not given) are 1.41 µM, 8 µM, 5.67 and 83.5%.
In data set [1], `Clc1ccc(C2ON=C(c3ccc(C4=NOC(c5ccc(Cl)cc5)O4)cc3)O2)cc1` (stereo not given) yielded a half-inhibitory concentration (IC50) of 4.21 µM.
The same measure, in the same setting: under `c1ccc(C2ON=C(c3ccc(C4=NOC(c5ccccc5)O4)cc3)O2)cc1` (stereo not given) stands 3.96 µM.
Consider `Cc1ncc([N+](=O)[O-])n1CCO` [METRONIDAZOLE], for which the IC50 at 48 h in data set [2] was > 116 µM. In addition, in data set [3], the selectivity ratio is > 64.4.
